The record followed here is ChEMBL document CHEMBL4665761, “Optimizing the Benefit/Risk of Acetyl-CoA Carboxylase Inhibitors through Liver Targeting” (J Med Chem, 2020).

The nature of data set [1]: Aqueous solubility of compound at pH 7.4 using tris(hydroxymethyl)aminomethane (tris) salt form of compound. It counts as physicochemical. As to conditions: buffer.
Data set [2] can be described thus: Aqueous solubility of compound at pH 6.5 using tris(hydroxymethyl)aminomethane (tris) salt form of compound. Format: physicochemical. As to conditions: buffer.
The nature of data set [3]: Aqueous solubility of compound at pH 1.2 using tris(hydroxymethyl)aminomethane (tris) salt form of compound. It counts as physicochemical. The note with it: buffer.
Data set [4] is described as follows: Oral bioavailability in cynomolgus monkey plasma at 5 mg/kg using tris(hydroxymethyl)aminomethane (tris) salt form of compound and measured up to 24 hrs by LC/MS-MS analysis. Format: ADME, organism-based, Macaca fascicularis. Put shortly: (§1)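 Plasma concentration–time data, n = 2, averaged. Cmax and Tmax read directly from the data. AUC0–24 by the linear trapezoidal rule. F calculated as dose-normalized AUC PO/IV.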

The nature of data set [5]: Oral bioavailability in Wistar-Hannover rat plasma at 5 mg/kg tris(hydroxymethyl)aminomethane (tris) salt form of compound and measured up to 24 hrs by LC/MS-MS analysis. Format: ADME, organism-based. In a few lines: as §1
Data set [6] is described as follows: AUC (0 to 24 hrs) in cynomolgus monkey plasma at 5 mg/kg, po tris(hydroxymethyl)aminomethane (tris) salt form of compound and measured up to 24 hrs by LC/MS-MS analysis. Also on record: route oral, dose 5 mg/kg, time <=24. Format: ADME, organism-based, Macaca fascicularis. In a few lines:
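Cynomolgus monkeys received an oral dose. AUC0–24 came from plasma concentration–time data by the linear trapezoidal rule, averaged for n = 2.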

Data set [7] can be described thus: AUC (0 to 24 hrs) in Wistar-Hannover rat plasma at 5 mg/kg, po tris(hydroxymethyl)aminomethane (tris) salt form of compound and measured up to 24 hrs by LC/MS-MS analysis. It counts as ADME, organism-based. Also on record: route oral, dose 5 mg/kg, time <=24. In a few lines: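 Male Wistar-Hannover rats (240–350 g), housed singly after 1 week of acclimation, were dosed orally. AUC0–24 came from plasma concentration–time data by the linear trapezoidal rule, averaged for n = 2. Lower detection limit was 1 ng/mL.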

Data set [8] can be described thus: Tmax in cynomolgus monkey plasma at 5 mg/kg, po tris(hydroxymethyl)aminomethane (tris) salt form of compound and measured up to 24 hrs by LC/MS-MS analysis. It counts as ADME, organism-based, Macaca fascicularis. Put shortly: as §1
The nature of data set [9]: Tmax in Wistar-Hannover rat plasma at 5 mg/kg, po tris(hydroxymethyl)aminomethane (tris) salt form of compound and measured up to 24 hrs by LC/MS-MS analysis. It counts as ADME, organism-based. In a few lines: as §1
A short description of data set [10]: Cmax in cynomolgus monkey plasma at 5 mg/kg, po tris(hydroxymethyl)aminomethane (tris) salt form of compound and measured up to 24 hrs by LC/MS-MS analysis. Format: ADME, organism-based, Macaca fascicularis. The arrangement: route oral, dose 5 mg/kg, time <=24. In a few lines: (§2)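 Cynomolgus monkeys dosed 1 mg/kg IV as the tris salt in 2% N-methylpyrrolidone/98% sulfobutylether-β-cyclodextrin (12.5%) in 50 mM TRIS, pH 8.0, or PO as the tris salt. Plasma was analysed by LC-MS/MS, n = 2. CL = IV dose/AUC; Vss = dose/(AUC × elimination rate constant); Cmax taken from observed data.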

A short description of data set [11]: Cmax in Wistar-Hannover rat plasma at 5 mg/kg, po tris(hydroxymethyl)aminomethane (tris) salt form of compound and measured up to 24 hrs by LC/MS-MS analysis. It counts as ADME, organism-based. The arrangement: route oral, dose 5 mg/kg, time <=24.
Data set [12] can be described thus: Half life in cynomolgus monkey plasma at 5 mg/kg, po tris(hydroxymethyl)aminomethane (tris) salt form of compound and measured up to 24 hrs by LC/MS-MS analysis. It counts as ADME, organism-based, Macaca fascicularis. In a few lines:
as §2

Data set [13] is described as follows: Half life in Wistar-Hannover rat plasma at 5 mg/kg, po tris(hydroxymethyl)aminomethane (tris) salt form of compound and measured up to 24 hrs by LC/MS-MS analysis. Format: ADME, organism-based.
Data set [14] in a line: Ratio of drug uptake in cynomolgus monkey unbound liver to plasma concentration at 1 mg/kg, iv tris(hydroxymethyl)aminomethane (tris) salt form of compound after 6 hrs by LC/MS-MS analysis. The note with it: other tissue. It counts as ADME, organism-based, Macaca fascicularis. In a few lines: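 Cynomolgus monkeys (n = 2) given a single IV dose as tris salt in 2% N-methylpyrrolidone / 98% sulfobutylether-betacyclodextrin (12.5%) in 50 mM TRIS buffer, pH 8.0. Plasma and liver sampled 6 h post-dose. Total concentrations converted to unbound using equilibrium-dialysis fu in plasma and liver. Ratio taken as mean free liver over free plasma concentration.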

A short description of data set [15]: Drug uptake in cynomolgus monkey liver at 1 mg/kg, iv tris(hydroxymethyl)aminomethane (tris) salt form of compound after 6 hrs by LC/MS-MS analysis. It counts as ADME, organism-based, Macaca fascicularis. As to conditions: read-out: Drug uptake. In a few lines: (§3)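 Monkeys, n = 2, given 1 mg/kg IV as the tris salt in 2% N-methylpyrrolidone/98% sulfobutylether-β-cyclodextrin (12.5%) in 50 mM TRIS, pH 8.0. Plasma and liver concentrations were taken 6 h post-dose.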

A short description of data set [16]: Drug uptake in cynomolgus monkey assessed as plasma concentration at 1 mg/kg, iv tris(hydroxymethyl)aminomethane (tris) salt form of compound after 6 hrs by LC/MS-MS analysis. It counts as ADME, organism-based, Macaca fascicularis. In a few lines: as §3
Data set [17] in a line: Ratio of drug uptake in cynomolgus monkey liver to plasma at 1 mg/kg, iv tris(hydroxymethyl)aminomethane (tris) salt form of compound after 6 hrs by LC/MS-MS analysis. Format: ADME, organism-based, Macaca fascicularis. The note with it: liver and plasma. In a few lines: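 Cynomolgus monkeys (n = 2) given 1 mg/kg IV as the tris salt in 2% N-methylpyrrolidone/98% sulfobutylether-β-cyclodextrin (12.5%) in 50 mM TRIS pH 8.0. Liver and plasma taken 6 h post-dose.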

As usually defined, the solubility is how much of the substance goes into solution per volume. What is called bioavailability is dose-corrected exposure relative to a reference, in per cent. As a reminder, the AUC(0-t) is exposure summed from dosing to a finite time, without extrapolation to infinity. A word on the Tmax: it is the time from dosing to the highest level. One may read the Cmax as the maximum level reached in the sampled fluid or tissue. Usually half-life stands for the time in which the quantity being followed falls by half. For orientation: Kp means the ratio of the level in a tissue or fluid to that in plasma or blood. As for `COc1cc(C(=O)N2CCC3(CC2)CC(=O)c2c(cnn2C(C)C)C3)cc(-c2ccc(C(=O)O)cc2)n1.NC(CO)(CO)CO` [CLESACOSTAT TROMETHAMINE], the solubility was 4.77 mM in data set [1], 3.98 mM in data set [2] and 1.32 mM in data set [3]. Moreover, the bioavailability worked out at 52% in [4] and 48% in data set [5]. Moreover, the AUC(0-t) turned out to be 36200 ng·h/mL in [6] and 2490 ng·h/mL in [7]. Besides, the Tmax in [8] came out at 1.13 h; in data set [9], 0.54 h. The results for the Cmax in data set [10] and in [11] were 5780 ng/mL and 390 ng/mL, respectively. The half-life in [12] was 11 h; in data set [13], 5.6 h. Also, in data set [14], the Ratio was found to be 230. Also, the concentration at 6 h came to 1300 ng/mL in data set [15] and 88 ng/mL in data set [16]. Besides, in data set [17], the concentration ratio (Kp) at 6 h is 15.
